# pIC50: −log10 of the molar value.
# Legend:
# HL-60 = test: Antiproliferative activity against human HL60 cells after 62 hrs by MTS assay; type: functional, cell-based; details: HL-60, 62 h
# In short: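 HL-60 cells kept in RPMI-1640 with 10% heat-inactivated FBS, penicillin/streptomycin, 37 °C, 5% CO2. Seeded at 2.0 × 10^4 cells/mL with increasing compound concentrations for 62 h. MTS reagent added, formazan absorbance read at 492/620 nm after 2 h. IC50 from linear regression of viability against log concentration. Mean ± SD of triplicate tests.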
# [1] = Drug uptake in human HL60 cells at 1 uM after 3 hrs by indirect competitive ELISA; type: ADME, cell-based; details: hl-60, 3 h
# In short: (§1)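 HL-60 cells at 5.0 × 10^5 cells/mL were preincubated 1 h, then exposed to compound (final 1, 10 or 100 μM) for 3 h. Cells were washed three times in PBS and lysed in RIPA buffer on ice for 20 min. Cleared supernatant was run in icELISA: HT–HSA coated plate, competition with mAb 1D2, HRP anti-mouse IgG, ABTS, A405. Result given as ng per 5 × 10^6 cells and uptake rate %.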
# [2] = Drug uptake in human HL60 cells at 10 uM after 3 hrs by indirect competitive ELISA; type: ADME, cell-based; details: hl-60, 3 h; in short: as §1
# [3] = Drug uptake in human HL60 cells at 100 uM after 3 hrs by indirect competitive ELISA; type: ADME, cell-based; details: hl-60, 3 h; in short: as §1
pIC50 (HL-60),Compound,Drug uptake [1] [%],Drug uptake [2] [%],Drug uptake [3] [%]
< 4.00,COC1=C[C@]23CCC(=O)N2CCc2cc4c(cc2[C@@H]3[C@@H]1OC(=O)[C@@](O)(CCC(C)(C)O)CC(=O)O)OCO4,–,–,–
< 4.00,COC(=O)C[C@](O)(CCC(C)(C)O)C(=O)O[C@@H]1C(OC)=C[C@]23CCC(=O)N2CCc2cc4c(cc2[C@H]13)OCO4,0.09,0.02,0.02
< 4.00,COC1=C[C@]23CCCN2C(=O)c2cc4c(cc2[C@@H]3[C@@H]1OC(=O)[C@@](O)(CCC(C)(C)O)CC(=O)O)OCO4,–,–,–
< 4.00,COC(=O)C[C@](O)(CCC(C)(C)O)C(=O)O[C@@H]1C(OC)=C[C@]23CCCN2C(=O)c2cc4c(cc2[C@H]13)OCO4,–,–,–
< 4.00,COC1=C[C@]23CCCN2CCc2cc4c(cc2[C@@H]3[C@@H]1OC(=O)[C@@](O)(CCC(C)(C)O)CC(=O)O)OCO4,–,–,–

Compound,pIC50 (HL-60),Drug uptake [1] [%],Drug uptake [2] [%],Drug uptake [3] [%]
COC1=C[C@]23CCCN2CCc2cc4c(cc2[C@@H]3[C@@H]1O)OCO4 [CEPHALOTAXINE],4.21,–,–,–
COC(=O)C[C@](O)(CCC(C)(C)O)C(=O)O[C@@H]1C(OC)=C[C@]23CCCN2CCc2cc4c(cc2[C@H]13)OCO4 [HARRINGTONINE],7.33,3.34,0.61,0.35
COC(=O)C[C@](O)(CCCC(C)(C)O)C(=O)O[C@@H]1C(OC)=C[C@]23CCCN2CCc2cc4c(cc2[C@H]13)OCO4 [OMACETAXINE MEPESUCCINATE],7.66,–,–,–

# From ChEMBL document CHEMBL4130607, “Sodium-Periodate-Mediated Harringtonine Derivatives and Their Antiproliferative Activity against HL-60 Acute Leukemia Cells” (J Nat Prod, 2018)
